Compound activity as filed in PubChem BioAssay.
Most compounds without a hit are left out; they make up all but 2.4% or so of the library.
Jurkat NFkB inh – inhibitors of induced NF-kB luciferase reporter, primary screen, TCR NF-kB activation inhibitor project, cell-based, luminescence, uHTS; Jurkat, PMA/ionomycin-induced NF-kB luciferase reporter; inhibition, % at 4 µM; actives 0.53% (n = 330,000); in the data active = inhibition above about 50%
NR2E3 ag-1 – inhibitors of NR2E3-RetCOR corepressor binding, primary screen, NR2E3 agonist project, biochemical, TR-FRET, GST-NR2E3, biotin-RetCOR. AID 2300, 2010. 1536-well. Photoreceptor-specific nuclear receptor (Homo sapiens), Q9Y5X4. actives 0.12% (n = 320,000). inhibition of corepressor binding, % at 4.78 µM;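 active = percent inhibition above the cutoff of mean plus 3 SD of all tested compounds, set per screening campaign, cut at about 20% in these data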;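 also: 0% = DMSO wells and 100% = biotin wells as full block of FRET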
Target sequence (Q9Y5X4 whole entry, looked up): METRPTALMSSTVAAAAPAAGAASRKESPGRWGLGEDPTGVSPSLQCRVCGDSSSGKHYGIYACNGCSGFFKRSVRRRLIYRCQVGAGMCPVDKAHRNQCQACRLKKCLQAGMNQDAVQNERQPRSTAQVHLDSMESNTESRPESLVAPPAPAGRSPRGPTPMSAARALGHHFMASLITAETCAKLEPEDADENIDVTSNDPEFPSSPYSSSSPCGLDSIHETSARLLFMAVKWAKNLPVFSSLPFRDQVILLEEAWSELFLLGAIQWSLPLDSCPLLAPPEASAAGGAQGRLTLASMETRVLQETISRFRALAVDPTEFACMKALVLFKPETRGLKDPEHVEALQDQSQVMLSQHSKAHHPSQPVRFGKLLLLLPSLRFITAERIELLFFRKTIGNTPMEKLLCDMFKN
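System: GST-tagged NR2E3 plus biotinylated RetCOR corepressor; Buffer or medium: pH 7.5 Tris-based buffer; Probe or stimulus: RetCOR corepressor, biotinylated, 7 nM; Doses: compound at 4.8 µM, single dose; Schedule: 5 h incubation at 4 °C; Technique: time-resolved FRET; Evaluation: percent inhibition of TR-FRET ratio; Replication: one well per compound, singlicate testing.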
MPTP inh – mitochondrial permeability transition pore inhibitors, primary screen, biochemical, isolated mouse mitochondria, absorbance; Ca2+ swelling absorbance, 30 min; inhibition, % at 10 µM; actives 1.4% (n = 360,000); AID 602449, 2012;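 active = inhibition of 50% or more, scaled per plate between neutral and stimulator controls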;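 also: 0% = DMSO wells given calcium and 100% = 1 mM EGTA wells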
697 NFkB inh – inhibitors of PMA/ionomycin-induced NF-kB reporter, 697 cells, primary screen, B-cell NF-kB inhibitor project, cell-based, luminescence, uHTS; 697 B-cell NF-kB luciferase reporter, 16 h; inhibition, % at 4 µM; actives 0.33% (n = 330,000); AID 435022, 2010; in the data active = inhibition above about 35%
NR2E3 ag-2 – NR2E3 agonists in two-hybrid cells, primary screen, cell-based, luminescence, CHO-S, Gal4-NCOR/VP16-NR2E3; Photoreceptor-specific nuclear receptor (Homo sapiens), Q9Y5X4; luciferase; inhibition of corepressor binding, % at 3.98 µM; actives 0.35% (n = 360,000); AID 602229, 2012;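 active = inhibition above the mean of all tested compounds plus 3 SD, cut at about 70% in these data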;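 also: 0% = DMSO with NR2E3 transfected cells and 100% = cells lacking NR2E3 construct; higher means lower luciferase signal from less NR2E3 corepressor binding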
aDG glyco act – activators of alpha-DG glycosylation, primary screen, uHTS, Pro5-aDG cells, AlphaScreen; AID 624168, 2012; actives 0.22% (n = 360,000); alpha-DG glycosylation AlphaScreen (IIH6); 0% Pro5, 100% B10-LARGE cell signal; activation, % at 10 µM;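 active = activation of at least 8% versus controls, or a plate z-score of at least 8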;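 also: Pro5 are CHO cells carrying HIG-tagged alpha-DG that lacks glycosylation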
Jurkat NFkB conf – PMA/ionomycin-induced NF-kB reporter inhibitors, Jurkat retest, confirmation, T-cell NF-kB inhibitor project, cell-based, luminescence, single concentration; shares compounds with Jurkat NFkB inh; Jurkat NF-kB luciferase, 16 h; inhibition, % at 4 µM; AID 435020, 2010; actives 27% (n = 2,700);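 active = inhibition reaching about 45% at 4 µM in either replicate, limit read from the data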;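 also: plate controls were PMA/ionomycin stimulated DMSO wells for no effect and unstimulated DMSO wells for full effect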
Active calls of the source: *; . = not tested or not shown.

SMILES | Jurkat NFkB inh | NR2E3 ag-1 | MPTP inh | 697 NFkB inh | NR2E3 ag-2 | aDG glyco act | Jurkat NFkB conf
O=C(COc1ccccc1O)Nc1ccccc1Cl | -31.6 | -0.8 | -0.7 | -19.3 | -50.4 | -0.2 | .
Nc1nonc1-c1nc2ccccc2n1CC(=O)Nc1ccccc1 | 31.3 | 2.3 | 1.1 | -3.8 | -2.2 | 0.0 | .
CN(C)/C=C1/Sc2ccccc2C1=O | -7.7 | -6.1 | -1.1 | -20.8 | 1.2 | -0.3 | .
N#Cc1cccc(NC(=O)CCN2C(=O)C3CCCCC3C2=O)c1 (stereo not given) | -10.7 | . | -0.2 | -14.1 | -3.5 | 0.9 | .
O=[N+]([O-])c1cc(F)c2cccnc2c1O | -4.1 | 3.0 | -3.6 | -3.5 | 28.8 | -0.1 | .
CC(=O)c1ccc(Nc2cc(C)nc3c(C)cccc23)cc1 | 56.5* | -5.2 | 4.4 | -99.9 | -121.7 | 0.3 | 26.6
O=C(NCCOc1ccccc1)c1cc([N+](=O)[O-])ccc1N1CCOCC1 | 59.6* | 3.9 | -1.2 | -65.9 | -56.8 | 0.0 | 56.7*
C[C@H](CO)N1C[C@H](C)[C@@H](CN(C)C(=O)Nc2ccc(C(F)(F)F)cc2)Oc2ccc(NC(=O)CCC(F)(F)F)cc2C1=O | -8.6 | . | -2.1 | -24.3 | -17.7 | -0.3 | .
CCOC(=O)c1ccc(-c2c(-c3ccc(OC)cc3)oc(=O)c3cc(OC)c(OC)cc23)cc1F | -12.3 | 2.3 | 0.5 | -24.7 | -20.2 | -0.1 | .
COc1ccc(/C=N/Nc2cc(C)nc3ccc(OC)cc23)c(OC)c1 | 77.0* | -2.0 | 46.4 | -7.9 | -29.5 | -0.5 | 43.7
O=C(Cc1cccs1)N(Cc1cccs1)C1(C(=O)NC2CCCC2)CCCCC1 | 25.2 | 2.4 | 0.8 | -16.4 | -16.9 | 0.3 | .
O=C(c1ccc2c(c1)OCCO2)N1CCN(c2ccc([N+](=O)[O-])cc2)CC1 | 56.2* | 5.2 | . | 7.2 | . | . | -12.2
O=C(Nc1ccc([N+](=O)[O-])cc1)OC1CCS(=O)(=O)C1 (stereo not given) | . | . | -0.4 | . | -11.4 | -0.2 | .
O=C(NCc1ccc(F)cc1)c1cc2c(s1)CS(=O)(=O)C2 | 13.5 | -2.9 | -3.3 | 7.5 | -26.4 | -0.5 | .
CCCCC(=O)NC(c1ccc(Cl)cc1Cl)c1ccc2cccnc2c1O (stereo not given) | 51.0* | . | 6.8 | -25.2 | -22.8 | 0.4 | 75.1*
Cc1ccc(S(=O)(=O)NC(C)(C)CSc2nncn2N)cc1 | -12.3 | 3.7 | 1.8 | 3.5 | 0.3 | 0.1 | .
COc1ccc(CNCC(=O)Nc2ccccc2-n2cccc2)cc1 | 68.4* | -2.9 | -0.9 | -28.3 | -22.7 | 0.2 | 13.1
Cc1ccccc1CC(=O)Nc1cccc(S(=O)(=O)N2CCCC2)c1 | 3.1 | -2.5 | 1.8 | 9.9 | -6.2 | 0.2 | .
O=[N+]([O-])c1ccc(N2CCN(c3cccc(Cl)c3)CC2)nc1 | 61.3* | -2.0 | 1.2 | 4.6 | 7.7 | 0.5 | 15.4
OC(CNCc1ccc(F)cc1)(c1ccc(F)cc1)c1ccc(F)cc1 | -9.3 | -0.2 | 6.7 | 6.1 | 3.3 | 0.1 | .
CCCNC(=S)N1CCN(c2nc(-c3cccc(OC)c3)cs2)CC1 | -15.5 | -1.9 | 1.4 | -7.2 | 1.8 | 0.1 | .
O=C(Nc1ccc(Cl)cc1)c1ccc(CN2CCc3ccccc3C2)cc1 | 21.2 | -0.9 | 2.5 | -52.0 | -101.4 | 0.0 | .
Cc1ccc(OCCSc2nc3ccccc3n2CCC(=O)O)c(C(C)C)c1 | . | . | -0.1 | . | 1.4 | -0.2 | .
COc1ccc(OCC(=O)Nc2ccccc2N2CCCCC2)cc1 | 63.5* | 1.2 | -1.0 | 3.9 | -54.7 | 0.0 | 47.4
CCCCN(CC)CCNC(=O)c1cc2c(C)nc3ccccc3c2o1 | -7.6 | 2.4 | -0.1 | 12.6 | -3.0 | -0.2 | .
